Laboratory results as given in ChEMBL document CHEMBL1649176, “Contribution of oxidative damage to antimicrobial lethality” (2009).
≈ marks a conversion by molar mass, not a printed value. Calls of active or inactive are those of the source. No cut-off for these calls is given here.

How the values were obtained:
Escherichia coli [1] = test: Antimicrobial activity against katE gene-deficient Escherichia coli K-12 3202 by broth dilution method; type: functional
Procedure, shortened: (§1)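 Broth dilution in LB medium, about 10^5 bacteria per 1-ml tube, with drug concentrations rising in 50% increments. Tubes were incubated overnight at 37°C and read visually. MIC was the lowest concentration that prevented visible growth.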

Escherichia coli [2] = test: Bactericidal activity against katE gene-deficient Escherichia coli K-12 3202 after 18 hrs; type: functional; conditions: K-12 3202, 18 h
Escherichia coli [3] = test: Antimicrobial activity against katG gene-deficient Escherichia coli K-12 3157 by broth dilution method; type: functional; procedure, shortened: as §1
Escherichia coli [4] = test: Bactericidal activity against sodB gene-deficient Escherichia coli K-12 DKsodB at 0.4 ug/ml; type: functional, organism-based
Escherichia coli [5] = test: Bactericidal activity against sodA, sodB gene-deficient Escherichia coli K-12 3156 after 18 hrs; type: functional; conditions: K-12 3156, 18 h
Escherichia coli [6] = test: Antimicrobial activity against katG,katE gene-deficient Escherichia coli K-12 3201 by broth dilution method; type: functional; procedure, shortened: as §1
Escherichia coli [7] = test: Bactericidal activity against sodB gene-deficient Escherichia coli K-12 3145 after 18 hrs; type: functional; conditions: K-12 3145, 18 h
Escherichia coli [8] = test: Bactericidal activity against sodA gene-deficient Escherichia coli K-12 3144 at 0.4 ug/ml; type: functional, organism-based
Escherichia coli [9] = test: Bactericidal activity against katG gene-deficient Escherichia coli K-12 3157 at 10 times MIC relative to wild-type; type: functional
Escherichia coli [10] = test: Bactericidal activity against ahpC gene-deficient Escherichia coli K-12 3200 after 18 hrs; type: functional; conditions: K-12 3200, 18 h
Escherichia coli [11] = test: Bactericidal activity against sodB gene-deficient Escherichia coli K-12 DKsodB after 2 hrs; type: functional, organism-based
Escherichia coli [12] = test: Antimicrobial activity against sodA gene-deficient Escherichia coli K-12 3144 by broth dilution method; type: functional; procedure, shortened: as §1
Escherichia coli [13] = test: Antimicrobial activity against ahpC gene-deficient Escherichia coli K-12 3200 by broth dilution method; type: functional; procedure, shortened: as §1
Escherichia coli [14] = test: Bactericidal activity against sodB gene-deficient Escherichia coli K-12 DK after 18 hrs; type: functional
Escherichia coli [15] = test: Bactericidal activity against Escherichia coli K-12 BW25113 after 18 hrs; type: functional; conditions: K-12 BW25113, 18 h
Escherichia coli [16] = test: Bactericidal activity against katG,katE gene-deficient Escherichia coli K-12 3201 after 18 hrs; type: functional; conditions: K-12 3201, 18 h
Escherichia coli [17] = test: Antimicrobial activity against sodB gene-deficient Escherichia coli K-12 DKsodB by broth dilution method; type: functional; procedure, shortened: as §1
Escherichia coli [18] = test: Bactericidal activity against katG,katE gene-deficient Escherichia coli K-12 3201 at 10 times MIC relative to wild-type; type: functional
Escherichia coli [19] = test: Bactericidal activity against sodA, sodB gene-deficient Escherichia coli K-12 3156 at 0.4 ug/ml relative to wild-type; type: functional
Escherichia coli [20] = test: Bactericidal activity against sodB gene-deficient Escherichia coli K-12 3145 at 0.4 ug/ml; type: functional, organism-based
Escherichia coli [21] = test: Bactericidal activity against katG gene-deficient Escherichia coli K-12 3157 at 10 times MIC pretreated with 250 uM bipyridyl relative to wild-type; type: functional
Escherichia coli [22] = test: Antimicrobial activity against Escherichia coli K-12 BW25113 by broth dilution method; type: functional; procedure, shortened: as §1
Escherichia coli [23] = test: Antimicrobial activity against sodA, sodB gene-deficient Escherichia coli K-12 3156 by broth dilution method; type: functional; procedure, shortened: as §1
Escherichia coli [24] = test: Bactericidal activity against katG gene-deficient Escherichia coli K-12 3157 after 2 hrs relative to wild-type; type: functional
Escherichia coli [25] = test: Bactericidal activity against katG gene-deficient Escherichia coli K-12 3157 after 2 hrs pretreated with 250 uM bipyridyl relative to wild-type; type: functional
Escherichia coli [26] = test: Bactericidal activity against sodA, sodB gene-deficient Escherichia coli K-12 3156 after 2 hrs relative to wild-type; type: functional
Escherichia coli [27] = test: Bactericidal activity against sodB gene-deficient Escherichia coli K-12 3145 after 2 hrs; type: functional, organism-based
Escherichia coli [28] = test: Bactericidal activity against katG gene-deficient Escherichia coli K-12 3157 after 18 hrs; type: functional; conditions: K-12 3157, 18 h
Escherichia coli [29] = test: Antimicrobial activity against sodB gene-deficient Escherichia coli K-12 3145 by broth dilution method; type: functional; procedure, shortened: as §1
Escherichia coli [30] = test: Bactericidal activity against katG gene-deficient Escherichia coli K-12 3157 at 10 times MIC pretreated with 100 mM thiourea relative to wild-type; type: functional
Escherichia coli [31] = test: Bactericidal activity against katG,katE gene-deficient Escherichia coli K-12 3201 after 2 hrs relative to wild-type; type: functional
Escherichia coli [32] = test: Bactericidal activity against sodA gene-deficient Escherichia coli K-12 3144 after 2 hrs; type: functional, organism-based
Escherichia coli [33] = test: Bactericidal activity against sodA gene-deficient Escherichia coli K-12 3144 after 18 hrs; type: functional; conditions: K-12 3144, 18 h
Escherichia coli [34] = test: Bactericidal activity against katG gene-deficient Escherichia coli K-12 3157 after 2 hrs pretreated with 100 mM thiourea relative to wild-type; type: functional
Escherichia coli [35] = test: Bactericidal activity against katG gene-deficient Escherichia coli K-12 3157 at 100 times MIC; type: functional, organism-based
Escherichia coli [36] = test: Bactericidal activity against katG,katE gene-deficient Escherichia coli K-12 3201 at 100 times MIC; type: functional, organism-based
Escherichia coli [37] = test: Bactericidal activity against ahpC gene-deficient Escherichia coli K-12 3200 at 100 times MIC; type: functional, organism-based
Escherichia coli [38] = test: Bactericidal activity against Escherichia coli K-12 BW25113 at 100 times MIC; type: functional, organism-based

| SMILES | MIC (Escherichia coli [1]) | MBC (Escherichia coli [2]) | MIC (Escherichia coli [3]) | MBC (Escherichia coli [5]) | MIC (Escherichia coli [6]) | MBC (Escherichia coli [7]) | Activity (Escherichia coli [8]) | MBC (Escherichia coli [10]) | MIC (Escherichia coli [12]) | MIC (Escherichia coli [13]) | MBC (Escherichia coli [14]) | MBC (Escherichia coli [15]) | MBC (Escherichia coli [16]) | MIC (Escherichia coli [17]) | Activity (Escherichia coli [20]) | MIC (Escherichia coli [22]) | MIC (Escherichia coli [23]) | Activity (Escherichia coli [27]) | MBC (Escherichia coli [28]) | MIC (Escherichia coli [29]) | further results |
| --- | --- | --- | --- | --- | --- | --- | --- | --- | --- | --- | --- | --- | --- | --- | --- | --- | --- | --- | --- | --- | --- |
| CCn1cc(C(=O)O)c(=O)c2cc(F)c(N3CCNCC3)cc21 [NORFLOXACIN] | 0.04 µg/mL | 0.16 µg/mL (≈ 0.501 µM) | 0.04 µg/mL | 0.16 µg/mL (≈ 0.501 µM) | 0.08 µg/mL | 0.32 µg/mL (≈ 1 µM) | Active | 0.16 µg/mL (≈ 0.501 µM) | 0.04 µg/mL | 0.04 µg/mL | 0.32 µg/mL (≈ 1 µM) | 0.32 µg/mL (≈ 1 µM) | 0.32 µg/mL (≈ 1 µM) | 0.04 µg/mL | Active | 0.04 µg/mL | 0.04 µg/mL | Active | 0.16 µg/mL (≈ 0.501 µM) | 0.04 µg/mL | Activity (Escherichia coli [4]): Active; fold change (FC) (Escherichia coli [9]): 10; Activity (Escherichia coli [11]): Active; fold change (FC) (Escherichia coli [18]): 10; fold change (FC) (Escherichia coli [19]): 10; fold change (FC) (Escherichia coli [21]): 10; fold change (FC) (Escherichia coli [24]): 10; fold change (FC) (Escherichia coli [25]): 10; fold change (FC) (Escherichia coli [26]): 10; fold change (FC) (Escherichia coli [30]): 10; fold change (FC) (Escherichia coli [31]): 10; Activity (Escherichia coli [32]): Active; MBC (Escherichia coli [33]): 0.32 µg/mL (≈ 1 µM); fold change (FC) (Escherichia coli [34]): 10 |
| CC1(C)S[C@@H]2[C@H](NC(=O)[C@H](N)c3ccccc3)C(=O)N2[C@H]1C(=O)O [AMPICILLIN] | 15 µg/mL | 80 µg/mL (≈ 229 µM) | 15 µg/mL | 20 µg/mL (≈ 57.2 µM) | 30 µg/mL | 80 µg/mL (≈ 229 µM) |  | 40 µg/mL (≈ 114 µM) | 15 µg/mL | 15 µg/mL | 80 µg/mL (≈ 229 µM) | 80 µg/mL (≈ 229 µM) | 80 µg/mL (≈ 229 µM) | 15 µg/mL |  | 15 µg/mL | 15 µg/mL |  | 80 µg/mL (≈ 229 µM) | 15 µg/mL | MBC (Escherichia coli [33]): 80 µg/mL (≈ 229 µM) |
| c1ccc(-c2ccccn2)nc1 [DIPYRIDYL] | 500 µM |  | 500 µM |  | 500 µM |  |  |  | 500 µM | 500 µM |  |  |  | 500 µM |  | 500 µM | 500 µM |  |  | 500 µM |  |
| CCn1cc(C(=O)O)c(=O)c2cc3c(cc21)OCO3 |  |  |  |  |  |  | Active |  |  |  |  |  |  |  | Active |  |  | Active |  |  | Activity (Escherichia coli [32]): Active |
| O=C(O)c1cn(C2CC2)c2cc(N3CCNCC3)c(F)cc2c1=O |  |  |  |  |  |  | Active |  |  |  |  |  |  |  | Active |  |  | Active |  |  | Activity (Escherichia coli [32]): Active |
| NC[C@H]1O[C@H](O[C@H]2[C@H](O)[C@@H](O[C@H]3O[C@H](CO)[C@@H](O)[C@H](N)[C@H]3O)[C@H](N)C[C@@H]2N)[C@H](O)[C@@H](O)[C@@H]1O [KANAMYCIN] | 0.6 µg/mL | 20 µg/mL (≈ 41.3 µM) | 0.6 µg/mL | 10 µg/mL (≈ 20.6 µM) | 1.2 µg/mL | 20 µg/mL (≈ 41.3 µM) |  | 10 µg/mL (≈ 20.6 µM) | 0.6 µg/mL | 2.4 µg/mL | 20 µg/mL (≈ 41.3 µM) | 20 µg/mL (≈ 41.3 µM) | 20 µg/mL (≈ 41.3 µM) | 0.6 µg/mL |  | 0.6 µg/mL | 0.6 µg/mL |  | 20 µg/mL (≈ 41.3 µM) | 0.6 µg/mL | MBC (Escherichia coli [33]): 20 µg/mL (≈ 41.3 µM) |
| O=C(N[C@H](CO)[C@H](O)c1ccc([N+](=O)[O-])cc1)C(Cl)Cl |  |  |  |  |  |  |  |  |  |  |  |  |  |  |  |  |  |  |  |  | Activity (Escherichia coli [35]): inactive; Activity (Escherichia coli [36]): inactive; Activity (Escherichia coli [37]): inactive; Activity (Escherichia coli [38]): inactive |
